≈ marks a conversion by molar mass, not a printed value.
Experiments:
Format in all cases: functional
Staphylococcus aureus [1] = experiment: Antibacterial activity against Staphylococcus aureus MTCC 96 at 2 mg/ml after 24 hrs by agar well diffusion method; conditions: MTCC 96, 24 h, read-out: DIZ
Method in brief: (§1)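 Cultures adjusted to 0.5 McFarland and left 15 min on agar for adsorption. 8 mm wells bored and loaded with compound at 2.0 mg/mL in DMSO. Incubated 37 °C for 24 h. Growth-inhibition zone diameter (mm) read with a zone scale and reported as the average. DMSO served as negative control and ciprofloxacin as positive control.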

Pseudomonas aeruginosa [2] = experiment: Antibacterial activity against Pseudomonas aeruginosa MTCC 741 after 24 hrs by agar well diffusion method; conditions: MTCC 741, 24 h
Method in brief: (§2)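 MIC by modified agar well diffusion. Two-fold serial dilutions (DMSO stock diluted in sterile distilled water), range 256 to 0.5, placed in wells in triplicate. Agar was pre-seeded with 100 standardized inoculum at 10⁶ cfu/mL. Incubated aerobically at 37 °C for 24 h. MIC taken as lowest concentration giving a clear zone, i.e. complete growth inhibition.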

Pseudomonas aeruginosa [3] = experiment: Antibacterial activity against Pseudomonas aeruginosa MTCC 741 at 2 mg/ml after 24 hrs by agar well diffusion method; conditions: MTCC 741, 24 h, read-out: DIZ; method in brief: as §1
Escherichia coli [4] = experiment: Antibacterial activity against Escherichia coli MTCC 1652 after 24 hrs by agar well diffusion method; conditions: MTCC 1652, 24 h; method in brief: as §2
Staphylococcus aureus [5] = experiment: Antibacterial activity against Staphylococcus aureus MTCC 96 after 24 hrs by agar well diffusion method; conditions: MTCC 96, 24 h; method in brief: as §2
Penicillium sp. = experiment: Antifungal activity against Penicillium sp. assessed as inhibition of mycelial growth at 4 mg/ml after 7 days; conditions: 168 h, read-out: GI
Method in brief: (§3)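 Poisoned food method. Molds grown on Sabouraud dextrose agar at 25 °C for 7 days to provide inocula. Molten SDA (45 °C) dosed with compound at 4.0 mg/mL in DMSO, then solidified. 8 mm fungal plugs from colony margins placed centrally. Incubated 25 °C for 7 days, in triplicate. % mycelial growth inhibition calculated from colony diameters versus DMSO control. Fluconazole served as positive control.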

Bacillus subtilis [6] = experiment: Antibacterial activity against Bacillus subtilis MTCC 121 at 2 mg/ml after 24 hrs by agar well diffusion method; conditions: MTCC 121, 24 h, read-out: DIZ; method in brief: as §1
Aspergillus niger = experiment: Antifungal activity against Aspergillus niger assessed as inhibition of mycelial growth at 4 mg/ml after 7 days; conditions: 168 h, read-out: GI; method in brief: as §3
Bacillus subtilis [7] = experiment: Antibacterial activity against Bacillus subtilis MTCC 121 after 24 hrs by agar well diffusion method; conditions: MTCC 121, 24 h; method in brief: as §2
Aspergillus flavus = experiment: Antifungal activity against Aspergillus flavus assessed as inhibition of mycelial growth at 4 mg/ml after 7 days; conditions: 168 h, read-out: GI; method in brief: as §3
Escherichia coli [8] = experiment: Antibacterial activity against Escherichia coli MTCC 1652 at 2 mg/ml after 24 hrs by agar well diffusion method; conditions: MTCC 1652, 24 h, read-out: DIZ; method in brief: as §1

SMILES | zone of inhibition at 2000 µg/mL (Staphylococcus aureus [1]) [mm] | MIC (Pseudomonas aeruginosa [2]) [mg/L] | zone of inhibition at 2000 µg/mL (Pseudomonas aeruginosa [3]) [mm] | MIC (Escherichia coli [4]) [mg/L] | MIC (Staphylococcus aureus [5]) [mg/L] | inhibition of growth at 4000 µg/mL (Penicillium sp.) [%] | zone of inhibition at 2000 µg/mL (Bacillus subtilis [6]) [mm] | inhibition of growth at 4000 µg/mL (Aspergillus niger) [%] | MIC (Bacillus subtilis [7]) [mg/L] | inhibition of growth at 4000 µg/mL (Aspergillus flavus) [%] | zone of inhibition at 2000 µg/mL (Escherichia coli [8]) [mm]
CCCc1nnc2n1N=C1c3ccccc3CC1S2 (stereo not drawn) | 27.3 | 64 (≈ 237 µM) | 18.6 | 64 (≈ 237 µM) | 8 (≈ 29.6 µM) | 53.3 | 25 | 55.5 | 16 (≈ 59.2 µM) | 52.5 | 19.3
CCc1nnc2sc3cc4c(C)cccc4c-3nn12 | 21.6 | 64 (≈ 238 µM) | 17.3 | 64 (≈ 238 µM) | 32 (≈ 119 µM) | 63.3 | 23 | 65.5 | 32 (≈ 119 µM) | 62.5 | 19.3
Cc1cccc2c3nn4c(C)nnc4sc-3cc12 | 20.3 | 128 (≈ 503 µM) | 15.6 | 64 (≈ 252 µM) | 64 (≈ 252 µM) | 51.1 | 18.6 | 53.3 | 64 (≈ 252 µM) | 50 | 18.6

— ChEMBL document CHEMBL1828500, “Synthesis and biological evaluation of dihydroindeno and indeno [1,2-e] [1,2,4]triazolo [3,4-b] [1,3,4]thiadiazines as antimicrobial agents” (2011)
